DNMT1 inh = blocks human DNA methyltransferase DNMT1. P26358. DNMT1 molecular beacon, Hinp1I cleavage, fluorescence. inhibition (reported as % activation of signal), % at 10 µM. actives 0.83% (n = 360,000)
Target sequence (P26358 504-1616 limits assumed): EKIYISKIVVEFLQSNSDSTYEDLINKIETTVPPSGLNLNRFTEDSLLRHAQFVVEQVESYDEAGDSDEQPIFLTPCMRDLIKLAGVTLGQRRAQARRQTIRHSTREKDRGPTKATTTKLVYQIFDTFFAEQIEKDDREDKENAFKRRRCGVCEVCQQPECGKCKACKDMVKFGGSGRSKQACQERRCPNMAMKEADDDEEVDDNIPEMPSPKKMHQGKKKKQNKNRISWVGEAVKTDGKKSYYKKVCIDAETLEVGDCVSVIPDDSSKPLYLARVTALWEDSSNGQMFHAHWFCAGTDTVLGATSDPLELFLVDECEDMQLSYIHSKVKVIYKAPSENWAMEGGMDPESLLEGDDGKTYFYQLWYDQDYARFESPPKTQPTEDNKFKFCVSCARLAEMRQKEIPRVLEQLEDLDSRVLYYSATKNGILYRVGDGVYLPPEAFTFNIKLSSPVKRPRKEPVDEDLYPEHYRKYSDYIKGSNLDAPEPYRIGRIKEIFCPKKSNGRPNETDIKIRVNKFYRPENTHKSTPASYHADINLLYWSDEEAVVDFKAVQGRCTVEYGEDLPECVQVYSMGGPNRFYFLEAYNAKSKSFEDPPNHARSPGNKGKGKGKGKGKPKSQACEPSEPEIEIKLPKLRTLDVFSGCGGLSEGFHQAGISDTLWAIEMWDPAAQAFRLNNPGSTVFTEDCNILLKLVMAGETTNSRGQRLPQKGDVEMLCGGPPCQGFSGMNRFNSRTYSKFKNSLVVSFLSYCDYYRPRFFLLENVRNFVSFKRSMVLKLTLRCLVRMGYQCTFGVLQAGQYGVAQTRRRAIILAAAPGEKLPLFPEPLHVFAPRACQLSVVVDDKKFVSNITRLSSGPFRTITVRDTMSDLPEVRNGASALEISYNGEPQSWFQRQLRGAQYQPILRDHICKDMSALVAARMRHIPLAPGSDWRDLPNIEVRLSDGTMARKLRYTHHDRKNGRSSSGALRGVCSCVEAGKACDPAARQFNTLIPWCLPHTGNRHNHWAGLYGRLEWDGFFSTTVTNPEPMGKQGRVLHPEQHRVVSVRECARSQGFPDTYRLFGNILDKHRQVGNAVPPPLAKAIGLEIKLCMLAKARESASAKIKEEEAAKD
HCV NS3 hel inh = HCV NS3 helicase inhibition | NS3 helicase DNA unwinding, Cy5 molecular beacon fluorescence | inhibition, % at 10.9 µM | actives 0.56% (n = 290,000);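 active = inhibition above the mean of all tested compounds plus 3 SD, set per campaign, cut at about 35% in these data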
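Test system: hepatitis C virus NS3 helicase domain fragment enzyme. Also added: annealed dual-labelled DNA beacon duplex, ATP-started. Timing: 60 min unwinding reaction at 25 °C after ATP addition. Technique: Cy5 fluorescence. Measure: % inhibition of unwinding.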
NSD2 HMT inh = inhibitors of human histone methyltransferase NSD2 | AID 743445 | O96028 | actives 0.54% (n = 310,000) | inhibition, % at 12.5 µM | NSD2 peptide methylation, AlphaScreen, 120 min
Casp6 inh = caspase-6 (human) enzyme inhibition | purified caspase-6, Z-VEID-R110 cleavage fluorescence | P55212 | inhibition, % at 12.5 µM | actives 0.53% (n = 350,000);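 active = mean inhibition across replicates at least about 35%, with every replicate also reaching that limit, limit read from the data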
NS3 hel confirm = confirmation of Hepatitis C virus NS3 helicase inhibitors; shares compounds with HCV NS3 hel inh; NS3 helicase DNA unwinding, Cy5 molecular beacon fluorescence; inhibition, % at 10.9 µM; actives 31% (n = 1,600);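 active = inhibition above the mean of all tested compounds plus 3 SD, cutoff set per campaign, cut at about 36% in these data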
DNA FID counter = counter-screen for HCV NS3 helicase inhibitors: DNA intercalator displacement. shares compounds with HCV NS3 hel inh. DNA fluorescent intercalator displacement, fluorescence. inhibition, % at 7.9 µM. actives 4% (n = 1,600); in the data active = inhibition above about 37%;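 note: higher means more displacement of ethidium bromide from the DNA hairpin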
DNA FID DR = displaces fluorescent intercalator from DNA, HCV helicase counter-screen; IC50, µM; AID 2172; 120 tested, under 10 active; fluorescent intercalator displacement from DNA, fluorescence; shares compounds with HCV NS3 hel inh; call rule not given here
Each line names hits and unclear results; the compound was inactive in the other large screens (follow-up assays come after a bar, where shown). Shown are actives, neighbours in structure and some others; about 1.5% of the full set was active somewhere. Cut-off read from the data, not from the text of the source, unless noted: active = inhibition above about 50%; inactive = the rest.

C/C(=N\NC(=O)c1cc(O)ccc1O)c1cccc(NC(=O)c2ccc(Cl)cc2)c1	HCV NS3 hel inh 40, Casp6 inh 53 | NS3 hel confirm inactive | DNA FID counter inactive
COc1ccc(C2C(C(C)=O)=C(C)N=c3s/c(=C\c4ccco4)c(=O)n32)c(OC)c1 (stereo not drawn)	HCV NS3 hel inh 54 (no result: Casp6 inh) | NS3 hel confirm inactive | DNA FID counter inactive
O=C(N/N=C\C=C\c1ccc([N+](=O)[O-])o1)c1cccs1	DNMT1 inh 81, HCV NS3 hel inh 54, Casp6 inh 56 | NS3 hel confirm inactive | DNA FID counter inactive
Cc1cc(OCc2nn[nH]n2)c2c(C)c(Cc3ccccc3)c(=O)oc2c1	HCV NS3 hel inh 69 (no result: Casp6 inh) | NS3 hel confirm 62 | DNA FID counter inactive
Cc1ccccc1CN1CCc2c(OCC(=O)N3CCCc4ccccc43)cccc2C1=O	HCV NS3 hel inh 75 (no result: Casp6 inh) | NS3 hel confirm inactive | DNA FID counter inactive
Fc1ccccc1COc1ccc(Br)cc1CNCC1CCCO1 (stereo not drawn)	none
COc1ccc(-c2cc(OC(=O)c3ccc(F)cc3)c3c(C)oc(C)c3c(=O)c2)cc1	none (no result: DNMT1 inh, NSD2 HMT inh, Casp6 inh)
COc1ccc(C)cc1NC(=O)c1cc(S(=O)(=O)N2CCC3(CC2)OCCO3)ccc1F	none
O=C(N/N=C/c1ccc[nH]1)c1cc2ccccc2cc1O	HCV NS3 hel inh 41 (no result: Casp6 inh) | NS3 hel confirm inactive | DNA FID counter inactive
Cc1c(C(=O)OCC(C)C)[nH]c2c1C(=O)CC(c1ccco1)C2 (stereo not drawn)	HCV NS3 hel inh 37 (no result: NSD2 HMT inh) | NS3 hel confirm inactive | DNA FID counter inactive
COCc1cn([C@H]2C[C@@H]3O[C@@H](CO)CC[C@@H]3O[C@@H]2CCc2ccc(-c3ccc(OC)cc3)cc2)nn1	none (no result: DNMT1 inh, HCV NS3 hel inh, NSD2 HMT inh)
C[C@@H]1CN([C@@H](C)CO)C(=O)c2cc(NC(=O)CCCN(C)C)ccc2O[C@@H]1CN(C)C(=O)Nc1ccc2c(c1)OCO2	none (no result: DNMT1 inh, HCV NS3 hel inh, NSD2 HMT inh)
COC(=O)N/N=C/c1cc(C)n(-c2ccc(F)cc2)c1C	HCV NS3 hel inh 42 | NS3 hel confirm inactive | DNA FID counter inactive
COc1ccc(-c2cnc(SCC(=O)Nc3nc(C(C)(C)C)cs3)n2Cc2ccco2)cc1	HCV NS3 hel inh 52 (no result: Casp6 inh) | NS3 hel confirm inactive | DNA FID counter inactive
CN(Cc1ccco1)S(=O)(=O)c1nnc(NC(=O)c2cccc(Cl)c2)s1	none
COC(=O)c1ccccc1-c1ccc(/C=N/NC(=O)c2cc3ccccc3o2)o1	HCV NS3 hel inh 38 (no result: Casp6 inh) | NS3 hel confirm inactive | DNA FID counter inactive
O=c1cc(-c2ccc([N+](=O)[O-])cc2)nc2cc(-c3ccc(Cl)cc3)[nH]n12	HCV NS3 hel inh 48 (no result: DNMT1 inh, NSD2 HMT inh, Casp6 inh) | NS3 hel confirm inactive | DNA FID counter inactive
CC(=O)Nc1ccc(S(=O)(=O)NNC(=O)COc2ccc(Cl)cc2Cl)cc1	HCV NS3 hel inh 37 | NS3 hel confirm inactive | DNA FID counter inactive
COc1cc(NC(=O)c2cc3ccccc3cc2O)c(OC)cc1Cl	none (no result: NSD2 HMT inh)
Cc1ccc(CNC(=O)C2(S(=O)(=O)c3ccccc3)CC=CC2)cc1	none (no result: NSD2 HMT inh, Casp6 inh)
CCCCn1c(N)c(N(CCC(C)C)C(=O)c2cc(-c3ccco3)nc3ccccc23)c(=O)[nH]c1=O	HCV NS3 hel inh 41 (no result: NSD2 HMT inh) | NS3 hel confirm inactive | DNA FID counter inactive
COc1ccc(S(=O)(=O)N2CCCC2CNC(=O)C(=O)Nc2ccc(C)cc2)cc1 (stereo not drawn)	none (no result: HCV NS3 hel inh)
CCC(=O)N1c2ccccc2-c2nnc(SC)nc2OC1c1ccc(N(C)C)cc1 (stereo not drawn)	none (no result: NSD2 HMT inh)
COCC#Cc1ccc2c(c1)O[C@@H](CN(C)C(=O)C1CCC1)[C@H](C)CN([C@H](C)CO)S2(=O)=O	none (no result: DNMT1 inh, HCV NS3 hel inh, NSD2 HMT inh)
CCCN(CC(=O)Nc1ccc(Cl)cc1Cl)C(=O)CC(NC(C)=O)c1ccccc1 (stereo not drawn)	none

Source: PubChem
